# Bioassay records deposited in PubChem by Broad Institute.
# The list is not random: actives were taken first. Their share in the collection is about 2.9%.
# E-sel inducer = induces E-selectin expression in human endothelial cells. P16581. HUVEC E-selectin immunofluorescence imaging; normalized: neutral wells 0, TNF-alpha wells 100. activation, % at 7.58 µM. 260,000 tested, 0.37% active;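 active = mean E-selectin-positive cell signal at least 10% of the positive control, reached in at least 60% of replicates, without over 20% cell loss; inconclusive = no rule given, readout overlaps actives, possibly toxicity-flagged; inactive = the rest, including those meeting only one limit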
# Target sequence (P16581 whole entry, looked up): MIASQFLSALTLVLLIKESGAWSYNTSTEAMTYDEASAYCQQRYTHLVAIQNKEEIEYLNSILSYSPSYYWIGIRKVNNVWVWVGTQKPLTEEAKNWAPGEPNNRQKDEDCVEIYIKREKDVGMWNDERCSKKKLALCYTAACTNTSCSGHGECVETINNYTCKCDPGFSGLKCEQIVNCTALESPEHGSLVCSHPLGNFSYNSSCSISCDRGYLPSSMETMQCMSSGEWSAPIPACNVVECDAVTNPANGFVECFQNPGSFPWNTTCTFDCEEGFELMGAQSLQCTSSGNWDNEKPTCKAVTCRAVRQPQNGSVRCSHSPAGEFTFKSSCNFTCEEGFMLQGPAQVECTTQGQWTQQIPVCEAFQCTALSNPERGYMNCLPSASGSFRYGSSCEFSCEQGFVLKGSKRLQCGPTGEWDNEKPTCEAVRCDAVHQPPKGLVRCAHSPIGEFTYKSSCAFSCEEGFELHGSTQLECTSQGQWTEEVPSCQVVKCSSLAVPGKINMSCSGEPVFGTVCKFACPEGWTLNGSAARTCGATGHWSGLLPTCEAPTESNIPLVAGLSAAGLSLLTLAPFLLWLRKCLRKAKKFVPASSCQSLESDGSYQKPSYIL
#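 Test system: HUVEC; input: 3,000 HUVEC/well; measured by: immunofluorescence imaging; read-out: % PE-positive cells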
# SIRT5 inh = inhibitors of human sirtuin-5 desuccinylase | Q9NXA8 | Purified SirT5, succinyl-peptide AMC, trypsin-coupled fluorescence | inhibition, % at 15 µM | 330,000 tested, 1.1% active | AID 652115; in the data active = inhibition above about 15%; inconclusive = no clear call, values can overlap the other calls
# DENV2 CPE = DENV2-induced cell death inhibition; AID 651640; DENV2-infected cells, cytopathic effect rescue, plate reader; CPE inhibition, % at 9.99 µM; 350,000 tested, 1.7% active; in the data active = CPE inhibition above about 20%, passing the limit was not always enough; inconclusive = no clear call, values can overlap the other calls; tested in BHK-21 cells;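 note: 0% = median of neutral control wells and 100% = median of positive control wells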
# Numbers without * were called inactive; ? = inconclusive; / = no result given.
SMILES,E-sel inducer,SIRT5 inh,DENV2 CPE
C[C@H]1CN([C@@H](C)CO)C(=O)c2c(c3ccccc3n2C)-c2ccccc2CO[C@@H]1CN(C)Cc1ccccc1,0,5,-8
O=C1N=C(N2CCN(c3ccccc3)CC2)S/C1=C\c1ccco1,0,6,-1
CN1CCN(C(=O)c2ccc(C(F)(F)F)cc2)CC1,/,6,/
Cc1ccccc1NC(=O)C1CCCN(S(=O)(=O)c2cnc[nH]2)C1 (stereo not drawn),/,/,18
COc1ccc(CC(=O)NC2CCCCCC2)c(OC)c1,/,-5,64*
O=C(N/N=C/c1ccc([N+](=O)[O-])o1)C(=O)Nc1ccc(C(=O)O)cc1,0,3,-8
C=CCNC(=O)[C@H]1[C@@H]2C(=O)O[C@@H](c3ccccc3)[C@@H](c3ccccc3)N2[C@@H](c2ccc(OCCO)cc2)[C@]12C(=O)N(C(=O)OCCOC)c1ccc(C#Cc3ccc(OC)cc3)cc12,/,-1,23*
O=C(Cc1ccccc1)N1CC[C@@H]2[C@H]1c1cc(C#Cc3cccc(F)c3)ccc1N[C@@H]2CO,0,/,/
Cc1ccc(-c2ccc([C@@H]3[C@@H](CO)N4C(=O)CN(C(=O)Cc5ccccn5)C[C@@H]34)cc2)cc1,0,2,12
Cc1noc(C)c1NC(=O)Nc1ccc2c(c1)C(=O)N([C@@H](C)CO)C[C@H](C)[C@H](CN(C)C(=O)Nc1ccc(C(F)(F)F)cc1)O2,0,0,8
CC1=C(C(=O)OCC2CCCO2)C(c2ccccc2)C2=C(CC(C)(C)CC2=O)N1 (stereo not drawn),/,-5,/
CC=Cc1ccc2n(c1=O)C[C@@H]1[C@@H](CO)[C@H](C(=O)NC3Cc4ccccc4C3)[C@H]2N1C(C)=O (mixture of isomers),0,-12,31*
O=C(Nc1ncc2c(n1)CC(c1ccco1)CC2=O)c1ccco1 (stereo not drawn),0,/,0
O=C(CSc1n[nH]c(=O)n1Cc1ccco1)Nc1ccccc1,/,15*,3
COc1cc(Nc2ccn3nc(-c4ccc(F)cc4)cc3n2)cc(OC)c1OC,1,-4,1
C[C@H](CO)N1C[C@H](C)[C@H](CN(C)Cc2ccccc2)Oc2ccc(NC(=O)NC3CCCCC3)cc2CC1=O,0,3,-8
CC(=O)N(C)C[C@@H]1Oc2ncc(C#Cc3cccnc3)cc2C(=O)N([C@H](C)CO)C[C@@H]1C,0,-3,11
Cc1ccc(NC(=O)c2cc(C(=O)Nc3ccc(C)cc3)n(C)n2)cc1,/,-4,42*
CC(C)[C@H]1CN=C2N(C[C@H](C)NC(=O)CCC3CCCCC3)[C@H](Cc3ccc(O)cc3)CN21,/,/,-5
CC(=O)N1CCN(c2ccc(NC(=O)c3ccc(F)cc3)cc2)CC1,/,5,4
Cc1noc(/C=C/N(C)C)c1S(=O)(=O)N1CCCC(C(=O)NC2CCCCC2)C1 (stereo not drawn),0,4,0
O=C(Nc1cc(F)ccc1F)N1CC(=O)N2[C@H](CO)[C@H](c3ccc(-c4cccnc4)cc3)[C@@H]2C1,1,3,30*
CN1c2ccc(-c3cccc(F)c3)cc2[C@H]2[C@H](CCN2C(=O)CC2CC2)[C@@H]1CO,0,-3,?
CC(C)CC#Cc1ccc([C@@H]2[C@@H](CO)N3C(=O)CN(C(=O)c4ccccn4)C[C@@H]23)cc1,0,-2,-3
COc1ccc2c3c([nH]c2c1)[C@H](CO)N(C(=O)C1CC1)CC31CN(C(=O)c2ccncc2)C1,0,15*,12
SMILES,E-sel inducer,SIRT5 inh,DENV2 CPE
CC(C)NC(=O)N(C)C[C@@H]1OCc2cnnn2CCCC(=O)N([C@H](C)CO)C[C@H]1C,0,0,1
CCc1nnc(NC(=O)CSc2nnc(-c3ccc(NS(=O)(=O)c4ccccc4)cc3)o2)s1,/,0,26*
COCC(=O)N1C[C@@H](C)[C@@H](OC)CN(C)C(=O)c2ccc(NC(=O)Nc3ccccc3)cc2OC[C@H]1C,0,0,8
COc1cc(C)c(Br)cc1S(=O)(=O)NCc1ccccc1,/,-4,/
O=C1CN(S(=O)(=O)Cc2ccccc2)C[C@H]2[C@@H](c3ccc(C#CCC4CCCC4)cc3)[C@@H](CO)N12,-1,16*,?
C[C@@H]1CN([C@H](C)CO)S(=O)(=O)c2ccc(C#Cc3ccccc3)cc2O[C@H]1CN(C)C(=O)C1CC1,0,16*,2
COc1ccc(OCCNC(=O)/C=C/c2ccccc2)cc1,5,0,4
Cc1ccc2nc(NC(=S)NC(=O)c3ccc(OC(C)C)cc3)sc2c1,/,-3,7
Cc1noc(/C=C/N(C)C)c1S(=O)(=O)N1CCCC(C(=O)N2CCCCC2)C1 (stereo not drawn),0,17*,?
